Active and inactive are the calls of the source. The rule behind the calls is not given here.
Key:
[1] = tested on: A549; assay: Cytotoxicity against human A549 cells; assay type: functional, cell-based
Method in brief: (§1)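 SRB assay. 5000 cells/well were seeded in medium with 10% serum and left 18-20 h at 5% CO2 to adhere. Final compound 0 to 100 μM for 48 h at 37 °C; DMSO vehicle, doxorubicin positive control. Cells fixed in 10% TCA 1 h at 4 °C, stained 30 min with 0.057% SRB, washed with 1% acetic acid. Dye solubilised in 10 mM Tris base, A510 read, IC50 derived.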

[2] = tested on: DU-145; assay: Cell cycle arrest in human DU145 cells assessed as accumulation at G0/G1 phase at 5 uM after 48 hrs by propidium iodide staining-based flow cytometric analysis (reference value: 70.54%); assay type: functional
[3] = tested on: DU-145; assay: Induction of apoptosis in human DU145 cells assessed as caspase-3 activation using Ac-DEVD-AMC as substrate after 48 hrs by fluorometric analysis; assay type: functional, cell-based
Method in brief: (§2)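 DU145 exposed to several concentrations for 48 h; DMSO negative, doxorubicin positive control. Cells lysed in 50 mM HEPES, 5 mM CHAPS, 5 mM DTT, pH 7.5. Lysate incubated with substrate in 20 mM HEPES pH 7.5, 0.1% CHAPS, 2 mM EDTA, 5 mM DTT for 2 h at 37 °C. AMC read at ex/em 380/460 nm (caspase-3), AFC at 400/505 nm (caspase-9). Values normalised to Bradford protein and expressed relative to DMSO; triplicates, means.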

[4] = tested on: DU-145; assay: Cytotoxicity against human DU145 cells; assay type: functional, cell-based; method in brief: as §1
[5] = tested on: DU-145; assay: Cell cycle arrest in human DU145 cells assessed as accumulation at G0/G1 phase at 20 uM after 48 hrs by propidium iodide staining-based flow cytometric analysis (reference value: 70.54%); assay type: functional
[6] = tested on: DU-145; assay: Cell cycle arrest in human DU145 cells assessed as accumulation at S phase at 10 uM after 48 hrs by propidium iodide staining-based flow cytometric analysis (reference value: 5.77%); assay type: functional
[7] = tested on: DU-145; assay: Cell cycle arrest in human DU145 cells assessed as accumulation at G0/G1 phase at 10 uM after 48 hrs by propidium iodide staining-based flow cytometric analysis (reference value: 70.54%); assay type: functional
[8] = tested on: DU-145; assay: Cell cycle arrest in human DU145 cells assessed as accumulation at S phase at 15 uM after 48 hrs by propidium iodide staining-based flow cytometric analysis (reference value: 5.77%); assay type: functional
[9] = tested on: DU-145; assay: Induction of apoptosis in human DU145 cells assessed as caspase-9 activation using Ac-LEHD-AFC as substrate after 48 hrs by fluorometric analysis; assay type: functional, cell-based; method in brief: as §2
[10] = tested on: DU-145; assay: Cell cycle arrest in human DU145 cells assessed as accumulation at G2/M phase at 20 uM after 48 hrs by propidium iodide staining-based flow cytometric analysis (reference value: 23.09%); assay type: functional
[11] = tested on: DU-145; assay: Cell cycle arrest in human DU145 cells assessed as accumulation at G0/G1 phase at 25 uM after 48 hrs by propidium iodide staining-based flow cytometric analysis (reference value: 70.54%); assay type: functional
[12] = tested on: HeLa; assay: Cytotoxicity against human HeLa cells; assay type: functional, cell-based; method in brief: as §1
[13] = tested on: DU-145; assay: Cell cycle arrest in human DU145 cells assessed as accumulation at G0/G1 phase at 15 uM after 48 hrs by propidium iodide staining-based flow cytometric analysis (reference value: 70.54%); assay type: functional
[14] = tested on: MCF7; assay: Cytotoxicity against human MCF7 cells; assay type: functional, cell-based; method in brief: as §1
[15] = tested on: DU-145; assay: Cell cycle arrest in human DU145 cells assessed as accumulation at S phase at 25 uM after 48 hrs by propidium iodide staining-based flow cytometric analysis (reference value: 5.77%); assay type: functional
[16] = tested on: DU-145; assay: Induction of apoptosis in human DU145 cells assessed as change in mitochondrial membrane potential at 8.5 to 20 uM after 24 hrs by JC-1 dye-based assay; assay type: functional, cell-based
Method in brief: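 DU145 seeded in 24-well plates and left 18 h at 37 °C, 5% CO2, then treated for 24 h, DMSO control. Stained with JC-1 working solution (stock mixed 1:1 with growth medium) for 20 min at 37 °C. Washed twice with medium, then red (aggregate) versus green (monomer) fluorescence viewed by microscopy.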

[17] = tested on: DU-145; assay: Cell cycle arrest in human DU145 cells assessed as accumulation at G2/M phase at 25 uM after 48 hrs by propidium iodide staining-based flow cytometric analysis (reference value: 23.09%); assay type: functional
[18] = tested on: DU-145; assay: Cell cycle arrest in human DU145 cells assessed as accumulation at S phase at 5 uM after 48 hrs by propidium iodide staining-based flow cytometric analysis (reference value: 5.77%); assay type: functional
[19] = tested on: DU-145; assay: Cell cycle arrest in human DU145 cells assessed as accumulation at G2/M phase at 10 uM after 48 hrs by propidium iodide staining-based flow cytometric analysis (reference value: 23.09%); assay type: functional
[20] = tested on: DU-145; assay: Cell cycle arrest in human DU145 cells assessed as accumulation at S phase at 20 uM after 48 hrs by propidium iodide staining-based flow cytometric analysis (reference value: 5.77%); assay type: functional
[21] = tested on: DU-145; assay: Cell cycle arrest in human DU145 cells assessed as accumulation at G2/M phase at 15 uM after 48 hrs by propidium iodide staining-based flow cytometric analysis (reference value: 23.09%); assay type: functional
[22] = tested on: DU-145; assay: Cytotoxicity against human DU145 cells assessed as inhibition of colony formation on soft agar media after 9 days by crystal violet staining-based microscopic analysis; assay type: functional, cell-based
Method in brief: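 Soft agar assay. Base layer was 0.5% agar in growth medium with 10% serum. On top, 2.5×10^4 DU145 cells were set in 0.35% agar containing compound (0–25 μM). Medium plus compound replenished every 3 days for 9 days. Stained with 0.005% crystal violet, then colonies photographed and counted under a microscope.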

[23] = tested on: DU-145; assay: Cell cycle arrest in human DU145 cells assessed as accumulation at G2/M phase at 5 uM after 48 hrs by propidium iodide staining-based flow cytometric analysis (reference value: 23.09%); assay type: functional
[24] = tested on: DU-145; assay: Cytotoxicity against human DU145 cells assessed as change in cell morphology at 5 to 25 uM after 48 hrs by microscopic analysis; assay type: functional, cell-based
Method in brief: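 DU145 cells seeded in 24-well plates and left 18-20 h, then exposed to increasing concentrations for 48 h with a DMSO comparison. Morphology examined and imaged by light microscopy.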

[25] = tested on: DU-145; assay: Induction of senescence in human DU145 cells at 5 to 25 uM after 48 hrs by SA-beta-gal staining-based microscopic analysis; assay type: functional, cell-based
Method in brief: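 DU145 in 24-well plates treated for 48 h. Cells washed with PBS and fixed 5 min at room temperature in 2% formaldehyde/0.2% glutaraldehyde. Stained overnight at 37 °C in 40 mM citric acid/Na phosphate (pH 6.0), 5 mM each ferro- and ferricyanide, 150 mM NaCl, 2 mM MgCl2, 1 mg/ml X-gal. Positive cells observed and photographed by microscopy.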

With `CC[C@H]1OC(=O)N(c2ccc(N3CCOCC3)c(F)c2)[C@@H]1c1ccc(OC)cc1` the IC50 [1] was 13.4 µM, the Activity [2] was 75.65% and the Activity [3] was “Dose-dependent effect”. The IC50 [4] was 9.47 µM, the Activity [5] was 80.5% and the Activity [6] was 3.85%. The Activity [7] was 75.29%, the Activity [8] was 3.56% and the Activity [9] was “Dose-dependent effect”. It also gave an Activity [10] of 16.19%, an Activity [11] of 91.11% and an IC50 [12] of 23.3 µM. For the same molecule, the Activity [13] was 79.14%, the IC50 [14] was greater than 100 µM and the Activity [15] was 0.79%. For the same molecule, the Activity [16] was “Active”, the Activity [17] was 6.54% and the Activity [18] was 4.61%. It also gave an Activity [19] of 20.49%, an Activity [20] of 1.93% and an Activity [21] of 16.7%. For the same molecule, the inhibition [22] was “Dose-dependent effect”, the Activity [23] was 19.45% and the Activity [24] was “Active”. The Activity [25] was “Active”.
`COc1ccc([C@@H]2[C@@H](CCO)OC(=O)N2c2ccc(N3CCOCC3)c(F)c2)cc1` gave an IC50 [1] of 30.3 µM, an IC50 [4] of 69.5 µM and an IC50 [12] of 43.2 µM. For the same molecule, the IC50 [14] was greater than 100 µM.
`COc1ccc([C@@H]2[C@@H](CO)OC(=O)N2c2ccc(N3CCOCC3)c(F)c2)cc1` gave an IC50 [1] of 24.6 µM, an IC50 [4] of 24.9 µM and an IC50 [12] of 86.6 µM. For the same molecule, the IC50 [14] was greater than 100 µM.
`COc1ccc([C@@H]2[C@H](CO)OC(=O)N2c2ccc(N3CCOCC3)c(F)c2)cc1` showed an IC50 [1] of 43.2 µM, an IC50 [4] of 38.5 µM and an IC50 [12] of 35.9 µM. The IC50 [14] was 36.1 µM.
`COc1ccc([C@@H]2[C@@H](COC(=O)c3ccccc3)OC(=O)N2c2ccc(N3CCOCC3)c(F)c2)cc1` showed an IC50 [1] of 23.9 µM, an IC50 [4] of 21.1 µM and an IC50 [12] of 57.6 µM. It also gave an IC50 [14] of 74 µM.
Work on `C=CC(=O)OCCC(=O)OC[C@@H]1OC(=O)N(c2ccc(N3CCOCC3)c(F)c2)[C@@H]1c1ccc(OC)cc1` yielded an IC50 [1] of 42.4 µM, an IC50 [4] of 31.8 µM and an IC50 [12] of 28.6 µM. The IC50 [14] was 61.5 µM.
`COc1ccc([C@@H]2[C@@H](CNC(C)=O)OC(=O)N2c2ccc(N3CCOCC3)c(F)c2)cc1` showed an IC50 [1] of 54.4 µM, an IC50 [4] of 26.8 µM and an IC50 [12] of 51.3 µM. The IC50 [14] was greater than 100 µM.
Work on `COc1ccc([C@@H]2[C@@H](CN)OC(=O)N2c2ccc(N3CCOCC3)c(F)c2)cc1` yielded an IC50 [1] of 21.2 µM, an IC50 [4] of 33 µM and an IC50 [12] greater than 100 µM. It also gave an IC50 [14] greater than 100 µM.
`COc1ccc([C@H]2NC(=O)O[C@@H]2CO)cc1` showed an IC50 [1] of 31.2 µM, an IC50 [4] of 40.6 µM and an IC50 [12] of 56.7 µM. It also gave an IC50 [14] greater than 100 µM.
`COc1ccc([C@H]2NC(=O)O[C@H]2CO)cc1` showed an IC50 [1] of 25.5 µM, an IC50 [4] of 46.5 µM and an IC50 [12] of 26 µM. For the same molecule, the IC50 [14] was 82.4 µM.
`C=CC(=O)OCCC(=O)OC[C@H]1OC(=O)N(c2ccc(N3CCOCC3)c(F)c2)[C@@H]1c1ccc(OC)cc1` gave an IC50 [1] of 14.2 µM, an IC50 [4] of 8.69 µM and an IC50 [12] of 42.7 µM. It also gave an IC50 [14] of 38.2 µM.
In the case of `COc1ccc([C@@H]2[C@H](COC(=O)c3ccccc3)OC(=O)N2c2ccc(N3CCOCC3)c(F)c2)cc1`, the IC50 [1] is reported as 24.8 µM, the IC50 [4] is reported as 30.8 µM and the IC50 [12] is reported as 19.2 µM. The IC50 [14] was 69.4 µM.
`COc1cccc2c1C(=O)c1c(O)c3c(c(O)c1C2=O)C[C@@](O)(C(=O)CO)C[C@@H]3O[C@H]1C[C@H](N)[C@H](O)[C@H](C)O1` [DOXORUBICIN] gave an IC50 [1] of 8.4 µM, an IC50 [4] of 6.7 µM and an IC50 [12] of 10.9 µM.
`C=C[C@H]1OC(=O)N(c2ccc(N3CCOCC3)c(F)c2)[C@@H]1c1ccc(OC)cc1` was tested, and the IC50 [1] was 24.4 µM, the IC50 [4] was 48.2 µM and the IC50 [12] was 48.6 µM. For the same molecule, the IC50 [14] was 70 µM.
With `C=C[C@H]1OC(=O)N[C@@H]1c1ccc(OC)cc1` the IC50 [1] was 21.3 µM, the IC50 [4] was 32.8 µM and the IC50 [12] was 39.8 µM. The IC50 [14] was greater than 100 µM.

Source: ChEMBL document CHEMBL3259809, “Oxazolidinone derivatives: cytoxazone-linezolid hybrids induces apoptosis and senescence in DU145 prostate cancer cells” (Eur J Med Chem, 2014)
